ChEMBL document CHEMBL1154674, “Synthesis and evaluation of three 18F-labeled aminophenylbenzothiazoles as amyloid imaging agents” (J Med Chem, 2009)

Experiments:
Format in all cases: ADME, organism-based, Macaca mulatta
[1] = Drug level in normal rhesus monkey parietal cortex assessed as standard uptake value at 96.3 MBq, iv after 47.5 mins by microPET; conditions: in vivo
[2] = Drug level in normal rhesus monkey parietal cortex assessed as standard uptake value at 96.3 MBq, iv after 105 mins by microPET; conditions: in vivo, 1.75 h
[3] = Drug level in normal rhesus monkey parietal cortex assessed as standard uptake value at 96.3 MBq, iv after 1.5 mins by microPET; conditions: in vivo, 0.025 h
[4] = Drug level in normal rhesus monkey parietal cortex assessed as standard uptake value at 96.3 MBq, iv after 22.5 mins by microPET; conditions: in vivo, 0.375 h
[5] = Drug level in normal rhesus monkey cerebellum assessed as standard uptake value at 96.3 MBq, iv after 85 mins by microPET; conditions: in vivo
Method in brief: (§1)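 One normal rhesus monkey, each tracer given iv via the vena saphena (81.2, 96.3 or 109.4 MBq), with 1 day between tracer injections. Dynamic brain μPET over 180 min used frames of 5 × 60 s, 5 × 120 s, 9 × 300 s and 12 × 600 s. Images were reconstructed by filtered back projection with a RAMP filter. Regional time-activity curves were expressed as SUV.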

[6] = Drug level in normal rhesus monkey pons assessed as standard uptake value at 96.3 MBq, iv after 155 mins by microPET; conditions: in vivo
[7] = Drug level in normal rhesus monkey cerebellum assessed as standard uptake value at 96.3 MBq, iv after 125 mins by microPET; conditions: in vivo; method in brief: as §1
[8] = Drug level in normal rhesus monkey parietal cortex assessed as standard uptake value at 81.2 MBq, iv after 22.5 mins by microPET; conditions: in vivo, 0.375 h
[9] = Drug level in normal rhesus monkey white matter assessed as standard uptake value at 81.2 MBq, iv after 17.5 mins by microPET; conditions: in vivo
[10] = Drug level in normal rhesus monkey parietal cortex assessed as standard uptake value at 81.2 MBq, iv after 42.5 mins by microPET; conditions: in vivo
[11] = Drug level in normal rhesus monkey parietal cortex assessed as standard uptake value at 81.2 MBq, iv after 105 mins by microPET; conditions: in vivo, 1.75 h
[12] = Drug level in normal rhesus monkey parietal cortex assessed as standard uptake value at 81.2 MBq, iv after 32.5 mins by microPET; conditions: in vivo
[13] = Drug level in normal rhesus monkey white matter assessed as standard uptake value at 81.2 MBq, iv after 47.5 mins by microPET; conditions: in vivo
[14] = Drug level in normal rhesus monkey thalamus assessed as standard uptake value at 81.2 MBq, iv after 17.5 mins by microPET; conditions: in vivo
[15] = Drug level in normal rhesus monkey frontal cortex assessed as standard uptake value at 81.2 MBq, iv after 22.5 mins by microPET; conditions: in vivo, 0.375 h
[16] = Drug level in normal rhesus monkey frontal cortex assessed as standard uptake value at 81.2 MBq, iv after 57.5 mins by microPET; conditions: in vivo
[17] = Drug level in normal rhesus monkey white matter assessed as standard uptake value at 152.9 MBq, iv after 4.5 mins by microPET; conditions: in vivo, 0.075 h
[18] = Drug level in normal rhesus monkey parietal cortex assessed as standard uptake value at 152.9 MBq, iv after 0.5 mins by microPET; conditions: in vivo
[19] = Drug level in normal rhesus monkey parietal cortex assessed as standard uptake value at 152.9 MBq, iv after 52.5 mins by microPET; conditions: in vivo, 0.875 h
[20] = Drug level in normal rhesus monkey frontal cortex assessed as standard uptake value at 152.9 MBq, iv after 10 mins by microPET; conditions: in vivo
Method in brief: (§2)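 Single normal rhesus monkey; tracer given iv via the vena saphena, 1 day apart from the other tracer injections. Dynamic μPET ran 90 min (5×60 s, 5×120 s, 9×300 s, 3×600 s). Images were reconstructed by filtered back projection with a RAMP filter. Regional time-activity curves were expressed as SUV.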

[21] = Drug level in normal rhesus monkey frontal cortex assessed as standard uptake value at 152.9 MBq, iv after 8 mins by microPET; conditions: in vivo; method in brief: as §2
[22] = Drug level in normal rhesus monkey pons assessed as standard uptake value at 152.9 MBq, iv after 65 mins by microPET; conditions: in vivo
[23] = Drug level in normal rhesus monkey cerebellum assessed as standard uptake value at 152.9 MBq, iv after 57.5 mins by microPET; conditions: in vivo
Method in brief: (§3)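 One normal rhesus monkey received each tracer via the vena saphena, with 1 day between injections. Dynamic μPET ran 180 min for 18F tracers (5×60 s, 5×120 s, 9×300 s, 12×600 s) and 90 min for the 11C tracer (5×60 s, 5×120 s, 9×300 s, 3×600 s). Filtered back-projection reconstruction (RAMP filter) was used. Time-activity curves were drawn to give regional SUV.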

[24] = Drug level in normal rhesus monkey cerebellum assessed as standard uptake value at 152.9 MBq, iv after 12 mins by microPET; conditions: in vivo, 0.2 h; method in brief: as §3
[25] = Drug level in normal rhesus monkey frontal cortex assessed as standard uptake value at 152.9 MBq, iv after 42.5 mins by microPET; conditions: in vivo; method in brief: as §2
[26] = Drug level in normal rhesus monkey frontal cortex assessed as standard uptake value at 152.9 MBq, iv after 6 mins by microPET; conditions: in vivo, 0.1 h; method in brief: as §2
[27] = Drug level in normal rhesus monkey cerebellum assessed as standard uptake value at 152.9 MBq, iv after 22.5 mins by microPET; conditions: in vivo, 0.375 h; method in brief: as §3
[28] = Drug level in normal rhesus monkey cerebellum assessed as standard uptake value at 152.9 MBq, iv after 85 mins by microPET; conditions: in vivo
Method in brief: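 One normal rhesus monkey, tracer given iv via the vena saphena (152.9 MBq), with at least 1 day between tracer injections. Dynamic brain μPET over 90 min used frames of 5 × 60 s, 5 × 120 s, 9 × 300 s and 3 × 600 s. Images were reconstructed by filtered back projection with a RAMP filter. Regional time-activity curves were expressed as SUV.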

[29] = Drug level in normal rhesus monkey thalamus assessed as standard uptake value at 109.4 MBq, iv after 52.5 mins by microPET; conditions: in vivo, 0.875 h
[30] = Drug level in normal rhesus monkey frontal cortex assessed as standard uptake value at 109.4 MBq, iv after 93 mins by microPET; conditions: in vivo, 1.55 h
[31] = Drug level in normal rhesus monkey pons assessed as standard uptake value at 109.4 MBq, iv after 63 mins by microPET; conditions: in vivo, 1.05 h
[32] = Drug level in normal rhesus monkey pons assessed as standard uptake value at 109.4 MBq, iv after 37.5 mins by microPET; conditions: in vivo, 0.625 h
[33] = Drug level in normal rhesus monkey cerebellum assessed as standard uptake value at 109.4 MBq, iv after 12.5 mins by microPET; conditions: in vivo
[34] = Drug level in normal rhesus monkey parietal cortex assessed as standard uptake value at 109.4 MBq, iv after 32.5 mins by microPET; conditions: in vivo
[35] = Drug level in normal rhesus monkey pons assessed as standard uptake value at 109.4 MBq, iv after 27.5 mins by microPET; conditions: in vivo

Question: What does the source list for `CN(C)c1ccc2nc(-c3ccc([18F])cc3)sc2c1`?
Answer: SUV [1]: 1.72; SUV [2]: 1.35; SUV [3]: 1.7; SUV [4]: 2.09; SUV [5]: 1.03; SUV [6]: 1.87; SUV [7]: 0.9

Question: Which results are given for `CNc1ccc2nc(-c3ccc([18F])cc3)sc2c1`?
Answer: SUV [8]: 4.538; SUV [9]: 3.647; SUV [10]: 3.863; SUV [11]: 2.784; SUV [12]: 4.094; SUV [13]: 3.674; SUV [14]: 5.379; SUV [15]: 5.717; SUV [16]: 5.004

Question: What does the source list for `[11CH3]Nc1ccc(-c2nc3ccc(O)cc3s2)cc1` [PITTSBURGH COMPOUND B]?
Answer: SUV [17]: 1.334; SUV [18]: 0.039; SUV [19]: 0.799; SUV [20]: 2.163; SUV [21]: 2.29; SUV [22]: 0.852; SUV [23]: 0.764; SUV [24]: 2.252; SUV [25]: 0.84; SUV [26]: 2.184; SUV [27]: 1.502; SUV [28]: 0.685

Question: Which SUV [29] does the source give for `Nc1ccc2nc(-c3ccc([18F])cc3)sc2c1` here?
Answer: The SUV was 5.41.

Question: And the SUV [30]?
Answer: Its SUV is 4.25.

Question: And the SUV [31]?
Answer: The SUV was 4.75.

Question: And the SUV [32]?
Answer: The SUV was 4.73.

Question: What about the SUV [33] of the same compound?
Answer: Its SUV is 5.33.

Question: What about the SUV [34] of the same compound?
Answer: The SUV was 4.8.

Question: What about the SUV [35] of the same compound?
Answer: The SUV was 4.78.
